Data from article PMC3996760 (Brain research, 2014).
Entries after “also recorded” stand apart in the source; their conditions may differ. Read-outs that look alike come from different tables or passages of the source.

Assays:
α1β3γ2 GABAA receptors = α1β3γ2 GABAA receptors (Rattus norvegicus, UniProt P18508+P62813); assay type: cell-based; settings: for in vitro efficacy: GABA EC3
[1] = Quantification in rat plasma and brain tissue; assay type: in vivo, Wistar rats; settings: for brain estimated free concentration: total × free fraction
male Wistar rats [2] = test: Spontaneous locomotor activity test; assay type: in vivo; settings: for SLA total distance: 30 min recording, mean ± SEM
male Wistar rats [3] = test: Elevated plus maze test; assay type: in vivo; settings: for EPM % time on open arms / EPM number of closed arm entries: mean ± SEM
Summary of the method: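 Maze 50 cm high, closed arms lit at 10 lux red. Rat placed centrally facing an enclosed arm and video-tracked for 5 min. Arm entry scored at 80% body crossing. One-way ANOVA; ANCOVA for % open-arm time with closed-arm entries as covariate; n=7.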

male Wistar rats [4] = test: Open field test; assay type: in vivo; settings: for OF total distance: 15 min; for OF total distance / OF % time in central zone: mean ± SEM; for OF % time in central zone: first 5 min
male Wistar rats [5] = test: Grip strength test; assay type: in vivo; settings: for GS grip strength: mean ± SEM
Summary of the method: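 At 20 min post-dose, rats gripped a trapezoid wire grid on a grip-strength meter with their front paws and were lifted by the tail with increasing firmness until release. n=8 per group; one-way ANOVA.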

male Wistar rats [6] = test: Rotarod test; assay type: in vivo; settings: for RR time on rotarod: max 120 s, mean ± SEM
male Wistar rats [7] = test: Morris water maze test; assay type: in vivo; settings: acquisition, mean ± SEM
Summary of the method: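 Pool 200 cm diameter, 23 °C water, platform submerged 2 cm. Four trials per block, max 120 s each, 60 s intertrial interval, pseudorandom starts. Escape latency video-tracked and averaged per rat per day; n=7.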

male Wistar rats [8] = test: Peripheral nerve injury model; assay type: in vivo
[9] = ref Munro et al., 2008, cited from earlier work

Sequence of α1β3γ2 GABAA receptors (P62813 28-455): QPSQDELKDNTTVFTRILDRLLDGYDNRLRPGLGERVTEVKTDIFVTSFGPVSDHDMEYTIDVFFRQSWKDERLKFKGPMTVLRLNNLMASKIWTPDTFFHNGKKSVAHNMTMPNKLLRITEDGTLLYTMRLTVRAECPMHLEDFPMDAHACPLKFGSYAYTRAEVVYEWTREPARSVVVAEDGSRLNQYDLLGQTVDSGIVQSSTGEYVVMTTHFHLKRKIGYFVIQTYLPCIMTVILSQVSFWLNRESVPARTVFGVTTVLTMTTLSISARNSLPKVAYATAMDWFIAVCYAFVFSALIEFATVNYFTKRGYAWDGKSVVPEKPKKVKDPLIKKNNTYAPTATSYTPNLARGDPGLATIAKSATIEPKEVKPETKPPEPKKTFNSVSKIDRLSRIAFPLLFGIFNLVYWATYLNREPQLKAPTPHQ
Sequence of α1β3γ2 GABAA receptors (P18508 39-466): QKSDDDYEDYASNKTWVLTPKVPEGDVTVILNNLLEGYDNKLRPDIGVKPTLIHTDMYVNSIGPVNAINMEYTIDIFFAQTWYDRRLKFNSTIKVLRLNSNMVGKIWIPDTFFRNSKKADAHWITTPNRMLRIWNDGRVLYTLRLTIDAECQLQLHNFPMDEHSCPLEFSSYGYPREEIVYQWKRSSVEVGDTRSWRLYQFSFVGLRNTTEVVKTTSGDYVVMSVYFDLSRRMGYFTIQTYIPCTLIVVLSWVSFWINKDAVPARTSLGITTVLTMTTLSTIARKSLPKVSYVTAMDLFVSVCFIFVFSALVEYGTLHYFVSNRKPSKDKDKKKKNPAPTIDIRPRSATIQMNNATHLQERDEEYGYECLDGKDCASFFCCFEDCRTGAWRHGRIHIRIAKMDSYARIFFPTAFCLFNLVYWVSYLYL
Sequence of α1β3γ2 GABAA receptors (P63079 26-473 partner): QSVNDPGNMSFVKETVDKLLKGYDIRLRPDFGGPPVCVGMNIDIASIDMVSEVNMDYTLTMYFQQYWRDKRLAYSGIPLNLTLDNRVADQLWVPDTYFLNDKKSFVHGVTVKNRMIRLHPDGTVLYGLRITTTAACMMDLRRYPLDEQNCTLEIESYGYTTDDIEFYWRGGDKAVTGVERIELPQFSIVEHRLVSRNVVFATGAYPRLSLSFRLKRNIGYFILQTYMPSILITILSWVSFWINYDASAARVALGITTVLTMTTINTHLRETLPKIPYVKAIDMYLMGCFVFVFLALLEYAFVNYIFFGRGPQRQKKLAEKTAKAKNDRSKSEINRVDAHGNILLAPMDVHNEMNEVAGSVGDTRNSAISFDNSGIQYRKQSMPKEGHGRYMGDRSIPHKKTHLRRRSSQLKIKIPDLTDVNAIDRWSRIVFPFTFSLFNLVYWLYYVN

C[C@@H]1N=C(c2ccccc2F)c2cc(Br)ccc2NC1=O [SH-I-048A, (S)-7-bromo-5-(2-fluorophenyl)-3-methyl-1Hbenzo[e][1,4]diazepin-2(3H)-one]
in vitro efficacy (α1β3γ2 GABAA receptors; concentration 1 nM): 124%
in vitro efficacy (α1β3γ2 GABAA receptors; concentration 10 nM): 256%
approximated potentiation at estimated in vivo free brain concentration (α1β3γ2 GABAA receptors; free concentration 3.26 nM (0.5 mg/kg i.p., 20 min), linear interpolation): 157%
brain total concentration ([1]; 0.5 mg/kg i.p., 20 min): 231.12 ± 52.27 nmol/kg
brain estimated free concentration ([1]; 0.5 mg/kg i.p., 20 min): 3.26 nmol/kg
brain total concentration ([1]; 2 mg/kg i.p., 20 min): 750.59 ± 307.14 nmol/kg
brain estimated free concentration ([1]; 2 mg/kg i.p., 20 min): 10.60 nmol/kg
brain total concentration ([1]; 2 mg/kg i.p., 60 min): 739.37 ± 182.94 nmol/kg
brain estimated free concentration ([1]; 2 mg/kg i.p., 60 min): 10.45 nmol/kg
brain total concentration ([1]; 10 mg/kg i.p., 20 min): 2096.33 ± 858.32 nmol/kg
brain estimated free concentration ([1]; 10 mg/kg i.p., 20 min): 29.62 nmol/kg
brain total concentration ([1]; 10 mg/kg i.p., 60 min): 1035.23 ± 421.19 nmol/kg
brain estimated free concentration ([1]; 10 mg/kg i.p., 60 min): 14.63 nmol/kg
SLA total distance (male Wistar rats [2]; 10 mg/kg i.p.): 6.42 ± 2.26 m
influence on total distance traveled during 30 min (male Wistar rats [2]; 2, 5 and 10 mg/kg, one-way ANOVA p=0.061): did not reach statistical significance
distance traveled in second 5-min bin (5–10 min) vs solvent (male Wistar rats [2]; 5 and 10 mg/kg, p=0.017 and p=0.008): traveled shorter distances than the solvent-treated animals
EPM % time on open arms (male Wistar rats [3]; 10 mg/kg i.p.): 67.43 ± 12.34 %
EPM number of closed arm entries (male Wistar rats [3]; 10 mg/kg i.p.): 4.00 ± 1.23
influence on EPM parameters, preliminary study (male Wistar rats [3]; 0.5 and 2 mg/kg, data not shown): devoid of any influences
effect of treatment on number of closed arm entries (male Wistar rats [3]; 2, 5 and 10 mg/kg, one-way ANOVA p=0.072): no significant effect
effect of treatment on percentage of time spent on open arms (male Wistar rats [3]; 2, 5 and 10 mg/kg, one-way ANOVA p=0.095): not significant
OF total distance (male Wistar rats [4]; 10 mg/kg i.p.): 15.39 ± 5.35 m
OF % time in central zone (male Wistar rats [4]; 10 mg/kg i.p.): 30.01 ± 15.49%
effect on total distance traveled in open field vs solvent (male Wistar rats [4]; 10 mg/kg only, Dunnett p<0.001): significantly decreased
effect on percent of time spent in the central zone (male Wistar rats [4]; 0.2, 0.5, 2 and 10 mg/kg, p=0.669): not significantly affected
GS grip strength (male Wistar rats [5]; 10 mg/kg i.p.): 2588.83 ± 169.52 g/kg
effect on grip strength vs solvent (male Wistar rats [5]; 2, 5 and 10 mg/kg, p=0.002, p<0.001, p=0.002): significant muscle relaxation
RR time on rotarod (male Wistar rats [6]; 10 mg/kg i.p.): 0.25 ± 0.16 s
MWM latency Day 1 (male Wistar rats [7]; 10 mg/kg i.p. daily): 102.11 ± 9.11 s
MWM latency Day 2 (male Wistar rats [7]; 10 mg/kg i.p. daily): 88.52 ± 9.40 s
MWM latency Day 3 (male Wistar rats [7]; 10 mg/kg i.p. daily): 62.98 ± 14.13 s
MWM latency Day 4 (male Wistar rats [7]; 10 mg/kg i.p. daily): 53.39 ± 14.74 s
MWM latency Day 5 (male Wistar rats [7]; 10 mg/kg i.p. daily): 42.65 ± 13.99 s
effect of Treatment on paw withdrawal threshold 48 h after surgery (male Wistar rats [8]; 10 mg/kg, one to three doses, p=0.157): no significant effect
paw withdrawal threshold 24 h after injury vs solvent (male Wistar rats [8]; three doses of 10 mg/kg (0, 12, 23 h), p=0.015): significantly higher paw withdrawal threshold; also recorded: reversed mechanical hyperalgesia

CC(C)(C)OC(=O)c1cc2c(cn1)[nH]c1ccccc12 [β-CCt, t-butyl-β-carboline-3-carboxylate]
effect of adding β-CCt on latency to fall from the revolving rod (male Wistar rats [6]; β-CCt 30 mg/kg added to 10 and 25 mg/kg SH-I-048A, 0.5, 1 and 1.5 h): increased latency to fall

CN1C(=O)CN=C(c2ccccc2)c2cc(Cl)ccc21 [diazepam, reference compound]
SLA total distance (male Wistar rats [2]; 2 mg/kg i.p.): 7.17 ± 1.13 m
EPM % time on open arms (male Wistar rats [3]; 2 mg/kg i.p.): 76.67 ± 6.67 %
EPM number of closed arm entries (male Wistar rats [3]; 2 mg/kg i.p.): 4.09 ± 0.77
OF total distance (male Wistar rats [4]; 2 mg/kg i.p.): 24.50 ± 5.34 m
OF % time in central zone (male Wistar rats [4]; 2 mg/kg i.p.): 3.09 ± 1.15%
GS grip strength (male Wistar rats [5]; 2 mg/kg i.p.): 1722.50 ± 197.65 g/kg
RR time on rotarod (male Wistar rats [6]; 2 mg/kg i.p.): 41.70 ± 9.79 s
MWM latency Day 1 (male Wistar rats [7]; 2 mg/kg i.p. daily): 103.45 ± 10.64 s
MWM latency Day 2 (male Wistar rats [7]; 2 mg/kg i.p. daily): 92.82 ± 6.40 s
MWM latency Day 3 (male Wistar rats [7]; 2 mg/kg i.p. daily): 77.83 ± 15.52 s
MWM latency Day 4 (male Wistar rats [7]; 2 mg/kg i.p. daily): 59.02 ± 9.78 s
MWM latency Day 5 (male Wistar rats [7]; 2 mg/kg i.p. daily): 56.40 ± 10.20 s
effect on hind paw hypersensitivity ([9]; highest dose tested (10 mg/kg)): able to attenuate hind paw hypersensitivity

Cc1ccc(-c2nc3ccc(C)cn3c2CC(=O)N(C)C)cc1 [zolpidem]
activity in chronic constriction injury model [9]: completely inactive
